# Test results published in ChEMBL document CHEMBL4038323, “Discovery and Kinetic Profiling of 7-Aryl-1,2,4-triazolo[4,3-a]pyridines: Positive Allosteric Modulators of the Metabotropic Glutamate Receptor 2” (J Med Chem, 2017).
# Active and inactive are the calls of the source. No cut-off for these calls is given here.
# Tests used:
# [1] = target: T1, Metabotropic glutamate receptor 2 (Homo sapiens, UniProt Q14416); test: Displacement of [3H]JNJ-46281222 from human metabotropic glutamate receptor 2 expressed in CHOK1 cell membranes assessed as association rate constant measured every 30 sec for 120 mins by scintillation proximity assay
# In short: (§1)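 For the SPA competition association, CHO-K1_hmGlu2 membranes (20 µg) were pre-coupled 30 min to WGA SPA beads, then mixed with 6 nM [3H]JNJ-46281222, competitor and 1 mM glutamate. Counts were read every 30 s for 120 min at 28°C.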
# Target sequence in this assay (Q14416 19-872 limits assumed): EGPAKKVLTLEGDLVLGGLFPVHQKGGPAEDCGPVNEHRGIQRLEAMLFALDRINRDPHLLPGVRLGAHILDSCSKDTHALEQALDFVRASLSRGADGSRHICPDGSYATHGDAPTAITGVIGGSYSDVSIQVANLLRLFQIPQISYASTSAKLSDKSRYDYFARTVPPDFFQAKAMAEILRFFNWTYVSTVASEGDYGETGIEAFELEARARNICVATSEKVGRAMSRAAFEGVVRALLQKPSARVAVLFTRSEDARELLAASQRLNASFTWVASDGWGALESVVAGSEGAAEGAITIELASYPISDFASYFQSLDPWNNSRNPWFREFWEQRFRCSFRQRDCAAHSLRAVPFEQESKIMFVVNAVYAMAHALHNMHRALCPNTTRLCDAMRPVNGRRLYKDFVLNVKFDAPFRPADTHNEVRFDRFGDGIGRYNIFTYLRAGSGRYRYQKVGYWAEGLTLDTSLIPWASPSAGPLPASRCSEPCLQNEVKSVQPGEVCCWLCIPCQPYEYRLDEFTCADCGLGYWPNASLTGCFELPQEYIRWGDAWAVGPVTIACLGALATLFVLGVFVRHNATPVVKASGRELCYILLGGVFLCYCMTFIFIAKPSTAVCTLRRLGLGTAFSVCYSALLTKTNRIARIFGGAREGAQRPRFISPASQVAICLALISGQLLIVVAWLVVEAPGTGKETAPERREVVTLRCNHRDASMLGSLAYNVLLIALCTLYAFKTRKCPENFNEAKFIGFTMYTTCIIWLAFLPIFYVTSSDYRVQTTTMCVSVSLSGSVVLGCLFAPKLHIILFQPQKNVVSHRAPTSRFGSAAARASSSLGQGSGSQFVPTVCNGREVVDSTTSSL
# [2] = target: T1, Metabotropic glutamate receptor 2; test: Displacement of [3H]JNJ-46281222 from human metabotropic glutamate receptor 2 expressed in CHOK1 cell membranes assessed as dissociation rate constant measured every 30 sec for 120 mins by scintillation proximity assay; in short: as §1
# Target sequence in this assay (Q14416 19-872 limits assumed): as above
# [3] = target: T1, Metabotropic glutamate receptor 2; test: Displacement of [3H]JNJ-46281222 from human metabotropic glutamate receptor 2 expressed in CHOK1 cell membranes assessed as residence time measured every 30 sec for 120 mins by scintillation proximity assay; in short: as §1
# Target sequence in this assay (Q14416 19-872 limits assumed): as above
# [4] = target: T1, Metabotropic glutamate receptor 2; test: Binding affinity to human metabotropic glutamate receptor 2 expressed in CHOK1 cell membranes by scintillation proximity assay
# Target sequence in this assay (Q14416 whole entry): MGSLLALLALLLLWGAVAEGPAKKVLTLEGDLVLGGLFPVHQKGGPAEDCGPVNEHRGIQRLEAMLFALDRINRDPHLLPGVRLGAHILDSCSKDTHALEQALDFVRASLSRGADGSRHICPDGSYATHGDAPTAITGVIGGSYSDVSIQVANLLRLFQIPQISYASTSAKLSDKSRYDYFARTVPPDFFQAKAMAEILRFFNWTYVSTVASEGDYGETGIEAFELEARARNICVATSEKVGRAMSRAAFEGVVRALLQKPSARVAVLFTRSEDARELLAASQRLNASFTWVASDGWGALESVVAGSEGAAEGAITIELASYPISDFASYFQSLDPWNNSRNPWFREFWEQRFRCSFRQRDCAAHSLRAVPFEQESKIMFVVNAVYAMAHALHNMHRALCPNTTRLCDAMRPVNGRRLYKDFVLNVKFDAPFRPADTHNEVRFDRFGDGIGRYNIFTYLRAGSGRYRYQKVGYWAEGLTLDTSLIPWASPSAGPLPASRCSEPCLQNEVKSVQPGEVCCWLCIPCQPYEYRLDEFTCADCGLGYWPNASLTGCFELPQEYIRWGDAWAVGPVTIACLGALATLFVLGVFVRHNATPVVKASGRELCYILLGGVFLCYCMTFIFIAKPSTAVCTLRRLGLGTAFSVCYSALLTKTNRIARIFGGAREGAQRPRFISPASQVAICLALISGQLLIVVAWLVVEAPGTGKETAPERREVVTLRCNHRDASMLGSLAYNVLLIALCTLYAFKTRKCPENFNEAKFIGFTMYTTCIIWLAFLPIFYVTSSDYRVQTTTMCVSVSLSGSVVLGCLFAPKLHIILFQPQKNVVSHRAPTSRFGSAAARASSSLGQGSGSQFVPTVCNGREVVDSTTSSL
# [5] = target: T1, Metabotropic glutamate receptor 2; test: Positive allosteric modulation of human metabotropic glutamate receptor 2 expressed in CHOK1 cell membranes assessed as increase in glutamate-induced [35S]GTPgammaS binding preincubated for 30 mins followed by [35S]GTPgammaS addition measured after 30 mins by Topcount scintillation counting method; type: functional
# Target sequence in this assay (Q14416 whole entry): as above
# [6] = target: T1, Metabotropic glutamate receptor 2; test: Displacement of [3H]-JNJ46281222 from human metabotropic glutamate receptor 2 expressed in CHOK1 cell membranes after 60 mins by liquid scintillation counting method
# Target sequence in this assay (Q14416 whole entry): as above
# Rattus norvegicus [7] = test: In vivo positive allosteric modulation of metabotropic glutamate receptor 2 in Sprague-Dawley rat assessed as reduction in REM at 10 mg/kg, po measured for 24 consecutive 5 mins period; type: functional, organism-based
# In short: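 Sprague-Dawley rats (n=8 per group) received single oral doses of 1, 3 or 10 mg/kg or 20% CD vehicle. REM sleep was scored in 24 consecutive 5-min bins over the first 2 h. Comparison was by mixed-model ANOVA.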
# [8] = target: T1, Metabotropic glutamate receptor 2; test: Displacement of [3H]-JNJ46281222 from human metabotropic glutamate receptor 2 expressed in CHOK1 cell membranes after 60 mins by microbeta counting analysis
# Target sequence in this assay (Q14416 whole entry): as above
# Rattus norvegicus [9] = test: Effect on total sleep in Sprague-Dawley rat at 1 to 10 mg/kg, po measured for 2 hrs; type: ADME, organism-based; details: in vivo
# Brain = test: Unbound concentration in Sprague-Dawley rat brain at 10 mg/kg, po measured after 1 hr; type: ADME, organism-based; details: in vivo
# [10] = target: Metabotropic glutamate receptor 1 (Homo sapiens) (UniProt Q13255); test: Agonist activity at human metabotropic glutamate receptor 1 expressed in HEK293 cells assessed as induction of Ca2+ internalization after 1 hr by fluo-4-AM dye based fluorescence assay; type: functional, cell-based
# Sequence of Metabotropic glutamate receptor 1 (Homo sapiens) (Q13255 19-1194 limits assumed): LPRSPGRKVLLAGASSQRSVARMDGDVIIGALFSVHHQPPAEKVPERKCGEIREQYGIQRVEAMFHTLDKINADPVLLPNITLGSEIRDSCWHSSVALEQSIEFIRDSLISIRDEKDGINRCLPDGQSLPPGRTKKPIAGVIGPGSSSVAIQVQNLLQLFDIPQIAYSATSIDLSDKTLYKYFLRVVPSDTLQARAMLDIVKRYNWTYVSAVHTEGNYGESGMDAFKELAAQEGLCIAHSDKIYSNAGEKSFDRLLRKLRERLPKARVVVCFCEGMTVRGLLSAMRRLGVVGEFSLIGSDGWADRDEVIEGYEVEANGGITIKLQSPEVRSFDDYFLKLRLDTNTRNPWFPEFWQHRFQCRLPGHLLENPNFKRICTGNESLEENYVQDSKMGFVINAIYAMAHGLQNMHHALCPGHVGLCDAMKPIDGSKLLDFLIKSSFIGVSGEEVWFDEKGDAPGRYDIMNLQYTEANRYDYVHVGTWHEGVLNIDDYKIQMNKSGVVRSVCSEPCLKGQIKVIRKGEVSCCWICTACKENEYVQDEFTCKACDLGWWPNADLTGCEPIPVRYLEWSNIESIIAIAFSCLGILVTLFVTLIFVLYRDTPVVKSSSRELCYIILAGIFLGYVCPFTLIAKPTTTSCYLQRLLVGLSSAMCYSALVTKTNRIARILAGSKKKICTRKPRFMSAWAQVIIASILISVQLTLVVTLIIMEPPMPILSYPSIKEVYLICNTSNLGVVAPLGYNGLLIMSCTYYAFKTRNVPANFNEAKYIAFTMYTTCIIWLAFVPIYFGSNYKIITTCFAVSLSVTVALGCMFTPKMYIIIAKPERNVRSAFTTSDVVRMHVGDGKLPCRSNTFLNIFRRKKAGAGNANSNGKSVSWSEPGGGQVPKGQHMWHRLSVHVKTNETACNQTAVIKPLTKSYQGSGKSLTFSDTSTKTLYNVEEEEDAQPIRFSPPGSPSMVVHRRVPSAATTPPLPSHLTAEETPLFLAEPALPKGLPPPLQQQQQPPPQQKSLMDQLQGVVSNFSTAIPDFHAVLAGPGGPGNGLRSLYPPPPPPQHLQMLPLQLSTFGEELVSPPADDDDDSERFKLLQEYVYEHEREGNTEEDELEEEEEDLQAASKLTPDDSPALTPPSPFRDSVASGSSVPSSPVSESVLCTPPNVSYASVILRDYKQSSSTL
# [11] = target: Metabotropic glutamate receptor 1 (Homo sapiens) (UniProt Q13255); test: Antagonist activity at human metabotropic glutamate receptor 1 expressed in HEK293 cells assessed as inhibition of glutamate-induced Ca2+ internalization after 1 hr by fluo-4-AM dye based fluorescence assay; type: functional, cell-based
# [12] = target: Metabotropic glutamate receptor 3 (Homo sapiens) (UniProt Q14832); test: Agonist activity at human metabotropic glutamate receptor 3 expressed in HEK293 cells assessed as induction of Ca2+ internalization after 1 hr by fluo-4-AM dye based fluorescence assay; type: functional, cell-based
# [13] = target: Metabotropic glutamate receptor 3 (Homo sapiens) (UniProt Q14832); test: Antagonist activity at human metabotropic glutamate receptor 3 expressed in HEK293 cells assessed as inhibition of glutamate-induced Ca2+ internalization after 1 hr by fluo-4-AM dye based fluorescence assay; type: functional, cell-based
# [14] = target: Metabotropic glutamate receptor 5 (Homo sapiens) (UniProt P41594); test: Agonist activity at human metabotropic glutamate receptor 5 expressed in HEK293 cells assessed as induction of Ca2+ internalization after 1 hr by fluo-4-AM dye based fluorescence assay; type: functional, cell-based
# [15] = target: Metabotropic glutamate receptor 5 (Homo sapiens) (UniProt P41594); test: Antagonist activity at human metabotropic glutamate receptor 5 expressed in HEK293 cells assessed as inhibition of glutamate-induced Ca2+ internalization after 1 hr by fluo-4-AM dye based fluorescence assay; type: functional, cell-based
# [16] = target: Metabotropic glutamate receptor 5 (Homo sapiens) (UniProt P41594); test: Positive allosteric modulation of human metabotropic glutamate receptor 5 expressed in HEK293 cells assessed as induction of Ca2+ […] after 1 hr in the presence of glutamate by fluo-4-AM dye based fluorescence assay; type: functional, cell-based
# [17] = target: Metabotropic glutamate receptor 7 (Homo sapiens) (UniProt Q14831); test: Agonist activity at human metabotropic glutamate receptor 7 expressed in HEK293 cells assessed as induction of Ca2+ internalization after 1 hr by fluo-4-AM dye based fluorescence assay; type: functional, cell-based
# Sequence of Metabotropic glutamate receptor 7 (Homo sapiens) (Q14831 whole entry): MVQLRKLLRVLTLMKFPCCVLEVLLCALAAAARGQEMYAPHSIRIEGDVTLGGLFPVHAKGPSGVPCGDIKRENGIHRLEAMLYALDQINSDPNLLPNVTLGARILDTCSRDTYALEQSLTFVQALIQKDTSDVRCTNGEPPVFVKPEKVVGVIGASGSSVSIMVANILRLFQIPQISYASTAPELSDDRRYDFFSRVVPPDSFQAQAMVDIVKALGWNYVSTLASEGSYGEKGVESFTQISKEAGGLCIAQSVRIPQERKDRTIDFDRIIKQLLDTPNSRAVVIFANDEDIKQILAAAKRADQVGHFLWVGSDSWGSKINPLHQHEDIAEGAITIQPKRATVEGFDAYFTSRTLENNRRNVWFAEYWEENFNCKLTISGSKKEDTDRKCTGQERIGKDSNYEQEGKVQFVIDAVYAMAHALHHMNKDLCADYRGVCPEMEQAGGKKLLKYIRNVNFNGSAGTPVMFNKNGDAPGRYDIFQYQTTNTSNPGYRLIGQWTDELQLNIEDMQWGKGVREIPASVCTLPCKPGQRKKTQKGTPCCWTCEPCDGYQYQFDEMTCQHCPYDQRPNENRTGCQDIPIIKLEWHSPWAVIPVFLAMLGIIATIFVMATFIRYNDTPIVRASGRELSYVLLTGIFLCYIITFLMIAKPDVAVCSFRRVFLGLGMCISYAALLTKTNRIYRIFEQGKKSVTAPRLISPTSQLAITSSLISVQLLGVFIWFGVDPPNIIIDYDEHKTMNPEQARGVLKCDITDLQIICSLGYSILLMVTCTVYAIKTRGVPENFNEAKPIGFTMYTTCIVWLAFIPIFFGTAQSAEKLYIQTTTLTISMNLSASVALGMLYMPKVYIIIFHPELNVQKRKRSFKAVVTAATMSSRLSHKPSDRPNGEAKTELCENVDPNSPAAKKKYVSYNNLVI
# [18] = target: Metabotropic glutamate receptor 7 (Homo sapiens) (UniProt Q14831); test: Antagonist activity at human metabotropic glutamate receptor 7 expressed in HEK293 cells assessed as inhibition of glutamate-induced Ca2+ internalization after 1 hr by fluo-4-AM dye based fluorescence assay; type: functional, cell-based
# [19] = target: Metabotropic glutamate receptor 8 (Homo sapiens) (UniProt O00222); test: Agonist activity at human metabotropic glutamate receptor 8 expressed in HEK293 cells assessed as induction of Ca2+ internalization after 1 hr by fluo-4-AM dye based fluorescence assay; type: functional, cell-based
# Sequence of Metabotropic glutamate receptor 8 (Homo sapiens) (O00222 whole entry): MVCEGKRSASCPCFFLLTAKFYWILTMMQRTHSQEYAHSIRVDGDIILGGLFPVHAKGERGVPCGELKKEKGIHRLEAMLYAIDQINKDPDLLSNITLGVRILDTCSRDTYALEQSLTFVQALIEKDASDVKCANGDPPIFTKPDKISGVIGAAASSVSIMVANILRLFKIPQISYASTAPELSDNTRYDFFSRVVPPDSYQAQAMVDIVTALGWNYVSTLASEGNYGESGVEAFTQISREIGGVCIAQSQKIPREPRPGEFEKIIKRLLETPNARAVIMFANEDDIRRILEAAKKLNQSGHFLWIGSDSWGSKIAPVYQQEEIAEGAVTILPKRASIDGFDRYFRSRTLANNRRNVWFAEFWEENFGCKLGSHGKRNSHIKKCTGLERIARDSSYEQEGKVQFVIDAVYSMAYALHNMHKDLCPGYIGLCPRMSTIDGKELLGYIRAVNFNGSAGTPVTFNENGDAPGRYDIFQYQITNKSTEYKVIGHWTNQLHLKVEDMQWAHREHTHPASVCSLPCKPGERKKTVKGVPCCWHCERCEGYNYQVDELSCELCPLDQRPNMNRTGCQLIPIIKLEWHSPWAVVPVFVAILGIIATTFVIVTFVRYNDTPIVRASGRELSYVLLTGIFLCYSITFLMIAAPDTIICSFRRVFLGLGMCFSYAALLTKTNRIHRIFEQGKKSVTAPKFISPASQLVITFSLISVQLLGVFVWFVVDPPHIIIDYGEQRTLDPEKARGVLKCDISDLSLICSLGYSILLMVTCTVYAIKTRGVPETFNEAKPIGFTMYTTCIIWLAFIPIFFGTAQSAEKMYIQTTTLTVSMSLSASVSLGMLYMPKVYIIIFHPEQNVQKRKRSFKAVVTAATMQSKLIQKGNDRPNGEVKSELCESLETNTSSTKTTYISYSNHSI
# [20] = target: Metabotropic glutamate receptor 8 (Homo sapiens) (UniProt O00222); test: Antagonist activity at human metabotropic glutamate receptor 8 expressed in HEK293 cells assessed as inhibition of glutamate-induced Ca2+ internalization after 1 hr by fluo-4-AM dye based fluorescence assay; type: functional, cell-based
# [21] = target: Metabotropic glutamate receptor 4 (Homo sapiens) (UniProt Q14833); test: Agonist activity at human metabotropic glutamate receptor 4 assessed as increase in [35S]GTPgammaS binding preincubated for 30 mins followed by [35S]GTPgammaS addition measured after 30 mins by Topcount scintillation counting method; type: functional
# [22] = target: Metabotropic glutamate receptor 4 (Homo sapiens) (UniProt Q14833); test: Antagonist activity at human metabotropic glutamate receptor 4 assessed as inhibition of glutamate-induced [35S]GTPgammaS binding preincubated for 30 mins followed by [35S]GTPgammaS addition measured after 30 mins by Topcount scintillation counting method; type: functional
# [23] = target: Metabotropic glutamate receptor 6 (Rattus norvegicus) (UniProt P35349); test: Agonist activity at rat metabotropic glutamate receptor 6 expressed in CHO cell membranes assessed as increase in [35S]GTPgammaS binding preincubated for 30 mins followed by [35S]GTPgammaS addition measured after 30 mins by Topcount scintillation counting method; type: functional
# [24] = target: Metabotropic glutamate receptor 6 (Rattus norvegicus) (UniProt P35349); test: Antagonist activity at rat metabotropic glutamate receptor 6 expressed in CHO cell membranes assessed as inhibition of glutamate-induced [35S]GTPgammaS binding preincubated for 30 mins followed by [35S]GTPgammaS addition measured after 30 mins by Topcount scintillation counting method; type: functional
# CHO-K1 = test: Effect on cellular impedance in CHOK1 cells up to 1 uM measured for 20 mins with 15 sec time interval followed by 40 mins with 5 mins time interval and subsequently measured with 15 mins time interval by RTCA; type: functional, cell-based; details: Cricetulus griseus
# In short: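 xCELLigence impedance used 40,000 cells/well of wild-type CHO-K1 or CHO-K1_hmGlu2, rested 30 min at room temperature, then 18 h at 37°C, 5% CO2. Cells got 100 nM or 1 µM compound. Reads: every 15 s for 20 min, 5 min for 40 min, then 15 min. Baseline-corrected; three repeats in duplicate.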
Structure (SMILES),K [1],K [2] [min⁻¹],TIME [3] [h],Kd [4] [nM],EC50 [5] [nM],Ki [8] [nM],further results
N#Cc1c(N2CCC(c3ccccc3)CC2)ccn(CC2CC2)c1=O,1.7 ×10⁶ /M/min,0.09,0.185,51,79.4,,Ki [6]: 26.3 nM
Fc1cc(-c2ccn3c(CC4CC4)nnc3c2C(F)(F)F)ccc1Oc1ccnc(C2CC2)c1,2.2 ×10⁷ /M/min,0.189,0.0883,8.6,18.6,3.63,Activity (Rattus norvegicus [7]): Active; Activity (Rattus norvegicus [9]): Non-Toxic; Drug uptake(free) (Brain): 3.5 ng/g
Cc1ccc(Oc2ccc(-c3ccn4c(CC5CC5)nnc4c3C(F)(F)F)cc2F)c(C)n1,1.3 ×10⁷ /M/min,0.033,0.502,2.5,8.71,2.57,Activity (Rattus norvegicus [7]): Active; Activity (Rattus norvegicus [9]): Non-Toxic; Drug uptake(free) (Brain): 5 ng/g
O[C@H]1CC[C@H](Nc2ccc(-c3ccn4c(CC(F)(F)F)nnc4c3Cl)cc2Cl)CC1,6.7 ×10⁶ /M/min,0.074,0.227,10.8,41.7,6.03,Activity [10]: inactive; inhibition [11]: inactive; Activity [12]: inactive; inhibition [13]: inactive; Activity [14]: inactive; inhibition [15]: inactive; Activity [16]: inactive; Activity [17]: inactive; inhibition [18]: inactive; Activity [19]: inactive; inhibition [20]: inactive; Activity [21]: inactive; inhibition [22]: inactive; Activity [23]: inactive; inhibition [24]: inactive
Cc1ccc(Oc2ccc(-c3ccn4c(CC5CC5)nnc4c3Cl)cc2Cl)c(C)n1,6.2 ×10⁷ /M/min,0.061,0.272,1,12.3,6.03,Activity [10]: inactive; inhibition [11]: inactive; Activity [12]: inactive; inhibition [13]: inactive; Activity [14]: inactive; inhibition [15]: inactive; Activity [16]: inactive; Activity [17]: inactive; inhibition [18]: inactive; Activity [19]: inactive; inhibition [20]: inactive; Activity [21]: inactive; inhibition [22]: inactive; Activity [23]: inactive; inhibition [24]: inactive
CC(C)C(=O)c1ccc(OCc2ccc(CNC(=O)c3cn(C)cn3)cc2)c(C(F)(F)F)c1O,1.2 ×10⁶ /M/min,0.12,0.14,100,107,,Ki [6]: 79.4 nM
FC(F)(F)c1c(CN2CCC(c3ccccc3)CC2)ccn2c(CC3CC3)nnc12,,,,,,,Activity (CHO-K1): inactive
Fc1cc(-c2ccn3c(CC4CC4)nnc3c2Cl)ccc1NC1CC1,4.8 ×10⁶ /M/min,0.061,0.273,12.7,63.1,10.2,Activity [10]: inactive; inhibition [11]: inactive; Activity [12]: inactive; inhibition [13]: inactive; Activity [14]: inactive; inhibition [15]: inactive; Activity [16]: inactive; Activity [17]: inactive; inhibition [18]: inactive; Activity [19]: inactive; inhibition [20]: inactive; Activity [21]: inactive; inhibition [22]: inactive; Activity [23]: inactive; inhibition [24]: inactive
FC(F)(F)c1c(-c2ccc(NC3CC3)c(Cl)c2)ccn2c(CC3CC3)nnc12,7.7 ×10⁷ /M/min,0.088,0.188,1.2,7.76,2.24,
Cc1cc(Oc2ccc(-c3ccn4c(CC5CC5)nnc4c3C(F)(F)F)cc2F)cc(C)n1,8.3 ×10⁶ /M/min,0.095,0.175,11.5,64.6,10,
Cc1ccc(Oc2ccc(-c3ccn4c(CC5CC5)nnc4c3C)cc2F)c(C)n1,8.6 ×10⁶ /M/min,0.086,0.193,10,77.6,21.9,
